Test results from ChEMBL document CHEMBL4480361, “Design, synthesis, and in vitro biological evaluation of novel benzimidazole tethered allylidenehydrazinylmethylthiazole derivatives as potent inhibitors of Mycobacterium tuberculosis” (Medchemcomm, 2019).
Values after ≈ are worked out from the molar mass of the structure shown.

Columns and labels:
MDCK = test: Cytotoxicity against MDCK cells assessed as reduction in cell viability after 72 hrs by CCK-8 assay; type: cell-based; details: Canis lupus familiaris
[1] = system: Mycobacterium tuberculosis; test: Antitubercular activity against auto-luminescent Mycobacterium tuberculosis H37Ra measured for 5 days by luminescence assay; type: functional; details: 120 h
Summary of the method: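 Unmarked autoluminescent H37Ra homogenised with glass beads, grown in 7H9 with 0.05% Tween 80 and 10% OADC to OD600 0.3–0.5. At 2 million RLU, diluted to 2000–4000 RLU in Tween-free 7H9. Compounds tested in 3-fold steps from […] μg mL⁻¹, with DMSO and rifampicin (10, 1, 0.1 μg mL⁻¹) controls. RLU read daily for 5 days. MIClux is the lowest concentration giving RLUdrug/RLUDMSO below 10%.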

[2] = system: Mycobacterium tuberculosis; test: Antitubercular activity against Mycobacterium tuberculosis H37Ra measured for 5 days by resazurin dye-based assay; type: functional; details: 120 h

Structure (SMILES)	IC50 (MDCK) [µg/mL]	MIC90 [1] [µg/mL]	MIC [2] [µg/mL]
NC(=S)N/N=C(/C=C/c1ccc(Cl)c(F)c1)c1nc2ccccc2[nH]1	1.5 (≈ 4.01 µM)	5 (≈ 13.4 µM)	–
Cc1csc(N/N=C(/C=C/c2ccc(F)cc2)c2nc3ccccc3[nH]2)n1	–	5 (≈ 13.2 µM)	–
NC(=S)N/N=C(/C=C/c1ccc[nH]1)c1nc2ccccc2[nH]1	–	100 (≈ 322 µM)	–
NC(=S)N/N=C(/C=C/c1ccc(Br)cc1)c1nc2ccccc2[nH]1	2.6 (≈ 6.5 µM)	4 (≈ 9.99 µM)	–
Cc1ccc(/C=C/C(=N/Nc2nc(C)cs2)c2nc3ccccc3[nH]2)cc1	–	10 (≈ 26.8 µM)	–
COc1ccc(/C=C/C(=N/NC(N)=S)c2nc3ccccc3[nH]2)cc1	–	10 (≈ 28.5 µM)	–
Cc1csc(N/N=C(/C=C/c2cccc3[nH]ccc23)c2nc3ccccc3[nH]2)n1	–	10 (≈ 25.1 µM)	–
Cc1csc(N/N=C(/C=C/c2ccccc2)c2nc3ccccc3[nH]2)n1	2.9 (≈ 8.07 µM)	4 (≈ 11.1 µM)	–
Cc1csc(N/N=C(/C=C/c2ccc(F)c(C)c2)c2nc3ccccc3[nH]2)n1	–	10 (≈ 25.5 µM)	–
NC(=S)N/N=C(/C=C/c1ccc(OC(F)(F)F)cc1)c1nc2ccccc2[nH]1	0.34 (≈ 0.839 µM)	5 (≈ 12.3 µM)	–
Cc1csc(N/N=C(/C=C/c2ccc(Br)cc2)c2nc3ccccc3[nH]2)n1	–	10 (≈ 22.8 µM)	–
COc1cc(OC)c(/C=C/C(=N/NC(N)=S)c2nc3ccccc3[nH]2)c(OC)c1	–	> 50	–
NC(=S)N/N=C(/C=C/c1cc(F)cc(F)c1)c1nc2ccccc2[nH]1	1.6 (≈ 4.48 µM)	5 (≈ 14 µM)	–
CCN(CC)c1ccc(/C=C/C(=N/Nc2nc(C)cs2)c2nc3ccccc3[nH]2)cc1	> 30	2.5 (≈ 5.81 µM)	–
COc1cccc(/C=C/C(=N/NC(N)=S)c2nc3ccccc3[nH]2)c1OC	3.9 (≈ 10.2 µM)	5 (≈ 13.1 µM)	–
Cc1csc(N/N=C(/C=C/c2ccc[nH]2)c2nc3ccccc3[nH]2)n1	–	100 (≈ 287 µM)	–
NC(=S)N/N=C(/C=C/c1ccccc1)c1nc2ccccc2[nH]1	3.4 (≈ 10.6 µM)	5 (≈ 15.6 µM)	–
CCN(CC)c1ccc(/C=C/C(=N/NC(N)=S)c2nc3ccccc3[nH]2)cc1	–	10 (≈ 25.5 µM)	–
Cc1cc(/C=C/C(=N/NC(N)=S)c2nc3ccccc3[nH]2)ccc1F	1.6 (≈ 4.53 µM)	4 (≈ 11.3 µM)	–
Cc1csc(N/N=C(/C=C/c2cc(F)cc(F)c2)c2nc3ccccc3[nH]2)n1	–	10 (≈ 25.3 µM)	–
COc1cc(OC)c(/C=C/C(=N/Nc2nc(C)cs2)c2nc3ccccc3[nH]2)c(OC)c1	–	> 50	–
Cc1ccc(/C=C/C(=N/NC(N)=S)c2nc3ccccc3[nH]2)cc1	3.7 (≈ 11 µM)	5 (≈ 14.9 µM)	–
COc1cccc(/C=C/C(=N/Nc2nc(C)cs2)c2nc3ccccc3[nH]2)c1OC	–	10 (≈ 23.8 µM)	–
Cc1csc(N/N=C(/C=C/c2ccc(Cl)c(F)c2)c2nc3ccccc3[nH]2)n1	–	10 (≈ 24.3 µM)	–
NC(=S)N/N=C(/C=C/c1ccc(F)cc1)c1nc2ccccc2[nH]1	1.6 (≈ 4.71 µM)	2.5 (≈ 7.37 µM)	–
COc1ccc(/C=C/C(=N/Nc2nc(C)cs2)c2nc3ccccc3[nH]2)cc1	1.9 (≈ 4.88 µM)	10 (≈ 25.7 µM)	–
Cc1csc(N/N=C(/C=C/c2ccc(OC(F)(F)F)cc2)c2nc3ccccc3[nH]2)n1	–	10 (≈ 22.6 µM)	–
NC(=S)N/N=C(/C=C/c1cccc2[nH]ccc12)c1nc2ccccc2[nH]1	0.91 (≈ 2.52 µM)	5 (≈ 13.9 µM)	–
CCNC(=O)Nc1nc2cc(-c3cccnc3)cc(-c3ccccn3)c2[nH]1	–	–	0.001 (≈ 0.00279 µM)
CO[C@H]1/C=C/O[C@@]2(C)Oc3c(C)c(O)c4c(O)c(c(/C=N/N5CCN(C)CC5)c(O)c4c3C2=O)NC(=O)/C(C)=C\C=C\[C@H](C)[C@H](O)[C@@H](C)[C@@H](O)[C@@H](C)[C@H](OC(C)=O)[C@@H]1C [RIFAMPIN]	–	0.25 (≈ 0.304 µM)	–
